In ChEMBL document CHEMBL2150999, “Design, synthesis and biological evaluation of benzo[e][1,2,4]triazin-7(1H)-one and [1,2,4]-triazino[5,6,1-jk]carbazol-6-one derivatives as dual inhibitors of beta-amyloid aggregation and acetyl/butyryl cholinesterase” (Eur J Med Chem, 2012):
In brackets after ≈: the same amount, converted by molar mass. Activity calls are given as the source filed them. The calls are words filed in the database; no cut-off is given here.

tested on: not listed separately; test: Inhibition of amyloid beta (1-40) beta-sheet transition assessed as decrease in beta-sheet level after 7 days by CD spectroscopic analysis relative to control; conditions: not given
Method in brief: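 Aβ1-40 (50 µM) in PBS with 10% ethanol, alone or with compound (10 or 50 µM), incubated at 37 °C without agitation. CD spectra 195–250 nm were recorded at room temperature in a 0.1 cm cell, with buffer/ethanol or inhibitor blank baseline subtracted. Absolute ellipticity at 215 nm was followed over time and expressed relative to the control plateau.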

| Compound | inhibition |
| --- | --- |
| O=c1ccc2nc(-c3ccccc3)nn3c4ccccc4c1c23 | inactive |

same assay, conditions: concentration not given here

| Compound | inhibition [%] |
| --- | --- |
| CN(CCCCCN(C)c1cc2nc(-c3ccccc3)nn(-c3ccccc3)c-2cc1=O)Cc1ccccc1 | 40 |

target: Acetylcholinesterase (Electrophorus electricus, UniProt O42275); test: Inhibition of electric eel AChE using acetylthiocholine iodide as substrate after 20 mins by Ellman's method; conditions: not given
Sequence (O42275 whole entry): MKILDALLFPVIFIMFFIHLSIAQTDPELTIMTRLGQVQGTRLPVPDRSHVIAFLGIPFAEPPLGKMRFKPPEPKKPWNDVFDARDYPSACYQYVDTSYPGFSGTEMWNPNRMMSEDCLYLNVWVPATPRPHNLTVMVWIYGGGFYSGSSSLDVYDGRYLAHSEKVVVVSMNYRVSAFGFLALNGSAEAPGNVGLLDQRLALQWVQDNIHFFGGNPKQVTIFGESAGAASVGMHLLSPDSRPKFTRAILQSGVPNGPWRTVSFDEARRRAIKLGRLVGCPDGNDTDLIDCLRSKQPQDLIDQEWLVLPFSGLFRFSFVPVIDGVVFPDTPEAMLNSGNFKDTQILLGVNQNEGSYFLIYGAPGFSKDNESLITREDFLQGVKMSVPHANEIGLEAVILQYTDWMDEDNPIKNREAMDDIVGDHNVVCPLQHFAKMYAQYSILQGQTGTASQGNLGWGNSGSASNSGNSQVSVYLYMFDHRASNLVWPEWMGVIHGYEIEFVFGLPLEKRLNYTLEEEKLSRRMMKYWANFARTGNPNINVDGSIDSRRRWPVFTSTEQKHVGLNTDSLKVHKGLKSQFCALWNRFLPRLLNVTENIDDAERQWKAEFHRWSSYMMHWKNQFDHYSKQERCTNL
Method in brief: (§1)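 Enzyme (eel AChE 463 U/mg or equine serum BChE 13 U/mg) in 0.1 M phosphate buffer pH 8.0 with DTNB, preincubated with inhibitor 20 min at 25 °C. Then acetylthiocholine or butyrylthiocholine iodide added; absorbance rise at 412 nm read 5.0 min at 25 °C. DMSO below 1%. IC50 from nonlinear regression of response/log(concentration), six to seven concentrations, 1×10^-8 to 1×10^-4 M. Means of three independent experiments.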

| Compound | IC50 [nM] |
| --- | --- |
| O=c1cc2n(-c3ccccc3)nc(-c3ccccc3)nc-2cc1N1CCN(c2ccccc2)CC1 | 2200 |
| CN(CCCCCN(C)c1cc2nc(-c3ccccc3)nn(-c3ccccc3)c-2cc1=O)Cc1ccccc1 | 1500 |

target: Cholinesterase (Equus caballus, UniProt P81908); test: Inhibition of equine serum BChE using butyrylthiocholine iodide as substrate after 20 mins by Ellman's method; conditions: not given; method in brief: as §1
Sequence (P81908 whole entry): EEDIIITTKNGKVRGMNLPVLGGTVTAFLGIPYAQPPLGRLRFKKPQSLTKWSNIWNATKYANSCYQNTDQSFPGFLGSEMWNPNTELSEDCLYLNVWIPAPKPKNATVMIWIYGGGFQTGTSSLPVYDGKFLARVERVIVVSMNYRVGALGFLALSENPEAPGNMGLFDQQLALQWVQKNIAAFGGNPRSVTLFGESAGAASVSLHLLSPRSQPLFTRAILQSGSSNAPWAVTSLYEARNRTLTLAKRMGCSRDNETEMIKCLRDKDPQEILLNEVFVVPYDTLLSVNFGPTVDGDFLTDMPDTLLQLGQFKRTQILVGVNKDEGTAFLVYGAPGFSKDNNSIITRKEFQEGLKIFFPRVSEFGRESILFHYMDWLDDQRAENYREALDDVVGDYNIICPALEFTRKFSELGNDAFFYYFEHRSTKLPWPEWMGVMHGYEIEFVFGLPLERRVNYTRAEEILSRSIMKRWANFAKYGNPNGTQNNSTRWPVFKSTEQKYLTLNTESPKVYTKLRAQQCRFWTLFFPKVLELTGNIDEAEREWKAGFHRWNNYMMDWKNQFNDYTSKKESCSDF

| Compound | IC50 [nM] |
| --- | --- |
| CN(CCCCCCCCN(C)c1cc2nc(-c3ccccc3)nn3c4ccccc4c(c1=O)c23)Cc1ccccc1 | 25 |
| CN(C)CCCN(C)c1cc2nc(-c3ccccc3)nn3c4ccccc4c(c1=O)c23 | 4000 |
| CN(CCCCCN(C)c1cc2nc(-c3ccccc3)nn(-c3ccccc3)c-2cc1=O)Cc1ccccc1 | 1900 |
| CN(CCCCCCCCN(C)c1cc2nc(-c3ccccc3)nn(-c3ccccc3)c-2cc1=O)Cc1ccccc1 | 310 |

tested on: not listed separately; test: Inhibition of amyloid beta (1-42) aggregation at 100 uM measured at 8 hrs and 24 hrs by thioflavin T fluorescence method; conditions: not given
Method in brief: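 Aβ1-42 (30 µM) in PBS/10% DMSO at 37 °C, alone or with compound at 100 µM. ThT fluorescence (ex 440, em 485 nm) read at 8 h and 24 h, reported in arbitrary units; mean ± SEM of three independent experiments.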

| Compound | inhibition |
| --- | --- |
| CN(CCCCCCCCN(C)c1cc2nc(-c3ccccc3)nn3c4ccccc4c(c1=O)c23)Cc1ccccc1 | Active |
| O=c1c(O)c(-c2ccc(O)c(O)c2)oc2cc(O)cc(O)c12 | Active |
| CN(CCCCCN(C)c1cc2nc(-c3ccccc3)nn(-c3ccccc3)c-2cc1=O)Cc1ccccc1 | Active |
| O=c1ccc2nc(-c3ccccc3)nn3c4ccccc4c1c23 | Active |
| CC1CCCCN1c1cc2nc(-c3ccccc3)nn(-c3ccccc3)c-2cc1=O (stereo not given) | Active |

target: Acetylcholinesterase (Electrophorus electricus) (UniProt O42275); test: Inhibition of electric eel AChE using acetylthiocholine iodide as substrate at 10 uM after 20 mins by Ellman's method; conditions: not given
Sequence (O42275 24-633 limits assumed): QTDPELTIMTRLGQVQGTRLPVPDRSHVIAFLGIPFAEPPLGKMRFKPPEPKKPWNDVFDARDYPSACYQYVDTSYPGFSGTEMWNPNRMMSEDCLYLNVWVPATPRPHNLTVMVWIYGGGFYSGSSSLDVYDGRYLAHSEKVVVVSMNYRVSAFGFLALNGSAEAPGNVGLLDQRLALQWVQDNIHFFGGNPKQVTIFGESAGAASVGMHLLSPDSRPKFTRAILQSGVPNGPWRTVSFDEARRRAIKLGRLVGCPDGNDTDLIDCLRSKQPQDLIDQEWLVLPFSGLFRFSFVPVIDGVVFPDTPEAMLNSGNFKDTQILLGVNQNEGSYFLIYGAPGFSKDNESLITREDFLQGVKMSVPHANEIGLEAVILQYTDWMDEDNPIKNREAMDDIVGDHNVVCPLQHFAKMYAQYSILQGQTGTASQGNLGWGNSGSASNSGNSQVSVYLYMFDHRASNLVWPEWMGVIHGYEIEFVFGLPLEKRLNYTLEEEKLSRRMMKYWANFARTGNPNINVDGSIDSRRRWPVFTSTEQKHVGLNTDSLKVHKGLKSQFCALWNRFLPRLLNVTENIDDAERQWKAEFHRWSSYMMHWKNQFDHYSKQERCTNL

| Compound | inhibition [%] |
| --- | --- |
| O=c1cc2n(-c3ccccc3)nc(-c3ccccc3)nc-2cc1Nc1ccccc1 | 57 |
| CN(CCCCCCCCN(C)c1cc2nc(-c3ccccc3)nn3c4ccccc4c(c1=O)c23)Cc1ccccc1 | 55 |
| CCN(CC)c1cc2nc(-c3ccccc3)nn(-c3ccccc3)c-2cc1=O | 55 |
| COc1cc2nc(-c3ccccc3)nn3c4ccccc4c(c1=O)c23 | 52 |
| O=c1c(N2CCC(c3ccccc3)CC2)cc2nc(-c3ccccc3)nn3c4ccccc4c1c23 | 48 |
| O=c1cc2n(-c3ccccc3)nc(-c3ccccc3)nc-2cc1N1CCCCCC1 | 46 |
| CN(c1ccccc1)c1cc2nc(-c3ccccc3)nn(-c3ccccc3)c-2cc1=O | 57 |
| CC1CCCN(c2cc3nc(-c4ccccc4)nn4c5ccccc5c(c2=O)c34)C1 (stereo not given) | 27 |
| O=c1cc2n(-c3ccccc3)nc(-c3ccccc3)nc-2cc1N1CCCc2ccccc21 | 41 |
| CCN(CC)c1cc2nc(-c3ccccc3)nn3c4ccccc4c(c1=O)c23 | 46 |
| CN(CCCCCCCCNc1cc2nc(-c3ccccc3)nn(-c3ccccc3)c-2cc1=O)Cc1ccccc1 | 45 |
| O=c1cc2n(-c3ccccc3)nc(-c3ccccc3)nc-2cc1N1CCN(Cc2ccccc2)CC1 | 56 |
| CN(C)CCCN(C)c1cc2nc(-c3ccccc3)nn3c4ccccc4c(c1=O)c23 | 49 |
| O=c1ccc2nc(-c3ccccc3)nn3c4ccccc4c1c23 | 46 |
| CC1CCCCN1c1cc2nc(-c3ccccc3)nn(-c3ccccc3)c-2cc1=O (stereo not given) | 0 |
| CN(CCCCCCCCN(C)c1cc2nc(-c3ccccc3)nn(-c3ccccc3)c-2cc1=O)Cc1ccccc1 | 50 |

tested on: not listed separately; test: Inhibition of HFIP-induced amyloid beta (1-40) aggregation at 100 uM after 2 hrs by thioflavin T fluorescence method; conditions: not given
Method in brief: (§2)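 Pre-monomerized Aβ1-40 (HFIP-dissolved, lyophilized) at 30 µM in PBS (0.01 M, NaCl 0.1 M, pH 7.4) with 2% HFIP and 10% DMSO, coincubated with compound in triplicate at 25 °C for 2 h. Sample mixed with 25 µM ThT in 0.025 M phosphate pH 6.0; excitation 440 nm, emission 485 nm. Peptide-free blanks subtracted; % inhibition versus control. Primary screen at 100 µM. IC50 from 5–7 concentrations (200–0.01 µM) tested in duplicate, three independent experiments.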

| Compound | inhibition [%] |
| --- | --- |
| O=c1cc2n(-c3ccccc3)nc(-c3ccccc3)nc-2cc1Nc1ccccc1 | 13 |
| COc1cc2nc(-c3ccccc3)nn3c4ccccc4c(c1=O)c23 | 33 |
| CN(c1ccccc1)c1cc2nc(-c3ccccc3)nn(-c3ccccc3)c-2cc1=O | 51 |
| O=c1cc2n(-c3ccccc3)nc(-c3ccccc3)nc-2cc1N1CCN(Cc2ccccc2)CC1 | 61 |
| O=c1cc2n(-c3ccccc3)nc(-c3ccccc3)nc-2cc1N1CCN(c2ccccc2)CC1 | 53 |

tested on: not listed separately; test: Aqueous solubility of the compound in PBS buffer; type: physicochemical; conditions: not given
Method in brief: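 Preliminary solubility in the incubation medium (PBS with up to 10% ethanol cosolvent) measured by UV spectroscopy; used to set the maximum soluble test concentration.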

| Compound | solubility [µM] |
| --- | --- |
| CN(CCCCCN(C)c1cc2nc(-c3ccccc3)nn(-c3ccccc3)c-2cc1=O)Cc1ccccc1 | 10 (≈ 5.18 µg/mL) |
| O=c1ccc2nc(-c3ccccc3)nn3c4ccccc4c1c23 | 50 (≈ 14.9 µg/mL) |

target: Cholinesterase (Equus caballus) (UniProt P81908); test: Inhibition of equine serum BChE using butyrylthiocholine iodide as substrate at 10 uM after 20 mins by Ellman's method; conditions: not given
Sequence (P81908 whole entry): as the sequence (P81908 whole entry) above

| Compound | inhibition [%] |
| --- | --- |
| O=c1cc2n(-c3ccccc3)nc(-c3ccccc3)nc-2cc1Nc1ccccc1 | 9 |
| CCN(CC)c1cc2nc(-c3ccccc3)nn(-c3ccccc3)c-2cc1=O | 19 |
| COc1cc2nc(-c3ccccc3)nn3c4ccccc4c(c1=O)c23 | 11 |
| O=c1c(N2CCC(c3ccccc3)CC2)cc2nc(-c3ccccc3)nn3c4ccccc4c1c23 | 11 |
| O=c1cc2n(-c3ccccc3)nc(-c3ccccc3)nc-2cc1N1CCCCCC1 | 47 |
| CN(c1ccccc1)c1cc2nc(-c3ccccc3)nn(-c3ccccc3)c-2cc1=O | 11 |
| CC1CCCN(c2cc3nc(-c4ccccc4)nn4c5ccccc5c(c2=O)c34)C1 (stereo not given) | 53 |
| O=c1cc2n(-c3ccccc3)nc(-c3ccccc3)nc-2cc1N1CCCc2ccccc21 | 10 |
| CCN(CC)c1cc2nc(-c3ccccc3)nn3c4ccccc4c(c1=O)c23 | 54 |
| CN(CCCCCCCCNc1cc2nc(-c3ccccc3)nn(-c3ccccc3)c-2cc1=O)Cc1ccccc1 | 28 |
| O=c1cc2n(-c3ccccc3)nc(-c3ccccc3)nc-2cc1N1CCN(Cc2ccccc2)CC1 | 18 |
| O=c1cc2n(-c3ccccc3)nc(-c3ccccc3)nc-2cc1N1CCN(c2ccccc2)CC1 | 15 |
| O=c1ccc2nc(-c3ccccc3)nn3c4ccccc4c1c23 | 59 |
| CC1CCCCN1c1cc2nc(-c3ccccc3)nn(-c3ccccc3)c-2cc1=O (stereo not given) | 22 |

tested on: not listed separately; test: Inhibition of HFIP-induced amyloid beta (1-40) aggregation after 2 hrs by thioflavin T fluorescence method; conditions: not given; method in brief: as §2

| Compound | IC50 [nM] |
| --- | --- |
| CN(CCCCCCCCN(C)c1cc2nc(-c3ccccc3)nn3c4ccccc4c(c1=O)c23)Cc1ccccc1 | 1400 |
| CCN(CC)c1cc2nc(-c3ccccc3)nn(-c3ccccc3)c-2cc1=O | 17000 |
| O=c1c(N2CCC(c3ccccc3)CC2)cc2nc(-c3ccccc3)nn3c4ccccc4c1c23 | 3900 |
| O=c1cc2n(-c3ccccc3)nc(-c3ccccc3)nc-2cc1N1CCCCCC1 | 2800 |
| CC1CCCN(c2cc3nc(-c4ccccc4)nn4c5ccccc5c(c2=O)c34)C1 (stereo not given) | 5500 |
| O=c1cc2n(-c3ccccc3)nc(-c3ccccc3)nc-2cc1N1CCCc2ccccc21 | 6700 |
| CCN(CC)c1cc2nc(-c3ccccc3)nn3c4ccccc4c(c1=O)c23 | 1400 |
| CN(CCCCCCCCNc1cc2nc(-c3ccccc3)nn(-c3ccccc3)c-2cc1=O)Cc1ccccc1 | 21000 |
| CN(C)CCCN(C)c1cc2nc(-c3ccccc3)nn3c4ccccc4c(c1=O)c23 | 7600 |
| CN(CCCCCN(C)c1cc2nc(-c3ccccc3)nn(-c3ccccc3)c-2cc1=O)Cc1ccccc1 | 1400 |
| O=c1ccc2nc(-c3ccccc3)nn3c4ccccc4c1c23 | 6100 |
| CC1CCCCN1c1cc2nc(-c3ccccc3)nn(-c3ccccc3)c-2cc1=O (stereo not given) | 370 |
| CN(CCCCCCCCN(C)c1cc2nc(-c3ccccc3)nn(-c3ccccc3)c-2cc1=O)Cc1ccccc1 | 65000 |

tested on: not listed separately; test: Inhibition of amyloid beta (1-40) fibrillation assessed as extended fibrillar weft formation at 50 uM after 7 days by TEM analysis; conditions: not given
Method in brief: (§3)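 Aβ1-40 (50 µM) in PBS/10% ethanol, with compound at 10 or 50 µM, incubated at 37 °C for up to 10 days. Aliquots taken at 7 days were applied to carbon-coated grids and negatively stained with 2% w/v uranyl acetate. Imaged by TEM at 60 kV and 39 000-fold magnification, compared with self-aggregating control.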

| Compound | inhibition |
| --- | --- |
| O=c1ccc2nc(-c3ccccc3)nn3c4ccccc4c1c23 | Active |

tested on: not listed separately; test: Inhibition of amyloid beta (1-40) fibrillation assessed as isolated fibrillar aggregates formation at 10 uM after 7 days by TEM analysis; conditions: not given; method in brief: as §3

| Compound | inhibition |
| --- | --- |
| CN(CCCCCN(C)c1cc2nc(-c3ccccc3)nn(-c3ccccc3)c-2cc1=O)Cc1ccccc1 | Active |
